According to ChEMBL document CHEMBL4190282, “The Conjugated Double Bond of Coniferyl Aldehyde Is Essential for Heat Shock Factor 1 Mediated Cytotoprotection” (J Nat Prod, 2017):
Calls of active or inactive are those of the source. No cut-off for these calls is given here.

Key:
[1] = biological target: T1, Heat shock factor protein 1 (Mus musculus) (UniProt P38532); experiment: Activation of HSF1 in MEF assessed as protection against cisplatin-induced PARP cleavage at 3 uM pretreated for 1 hr followed by cisplatin addition measured after 24 hrs by immunoblotting analysis; format: cell-based
T1 sequence (whole entry): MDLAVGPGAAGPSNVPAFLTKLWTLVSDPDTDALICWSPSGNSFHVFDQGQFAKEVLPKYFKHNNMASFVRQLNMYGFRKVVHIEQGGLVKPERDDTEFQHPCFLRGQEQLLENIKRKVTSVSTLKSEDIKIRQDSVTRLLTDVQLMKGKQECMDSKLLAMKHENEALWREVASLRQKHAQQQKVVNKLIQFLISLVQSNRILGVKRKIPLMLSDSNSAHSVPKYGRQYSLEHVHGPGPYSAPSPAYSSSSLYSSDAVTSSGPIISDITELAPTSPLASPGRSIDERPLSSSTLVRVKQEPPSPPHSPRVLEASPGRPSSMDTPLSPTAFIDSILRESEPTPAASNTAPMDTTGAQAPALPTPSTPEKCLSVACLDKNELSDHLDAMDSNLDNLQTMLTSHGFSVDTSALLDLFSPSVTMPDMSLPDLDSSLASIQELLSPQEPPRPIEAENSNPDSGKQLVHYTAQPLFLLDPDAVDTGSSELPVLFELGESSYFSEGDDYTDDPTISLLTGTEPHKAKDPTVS
Method in brief: (§1)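 HSF1+/+ or HSF1−/− MEFs in DMEM with heat-inactivated 10% FBS, nonessential amino acids, glutamine, HEPES, 37 °C, 5% CO2. 1 h pretreatment at 3 μM, then 0.5 μM paclitaxel or 20 μM cisplatin for 24 h, or 10 Gy 137Cs γ-rays (3.81 Gy/min) for 48 h. Cleaved PARP and caspase-3 immunoblotted; bands normalized to loading control, fold-change vs negative control, ≥3 independent experiments.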

[2] = test system: Mus musculus; experiment: Toxicity in ICR mouse at 10 mg/kg, ip measured within 30 days; format: organism-based; settings: in vivo, 720 h
Method in brief: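 Normal ICR mice given 10 mg/kg ip (DMSO stock diluted in modified PBS); observed for signs of toxicity over 30 days.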

[3] = biological target: T2, Heat shock factor protein 1 (Homo sapiens) (UniProt Q00613); experiment: Activation of HSF1 in human NCI-H460 cells assessed as upregulation of HSP25 protein levels at 10 to 30 uM after 12 hrs by Western blot analysis; format: cell-based
T2 sequence (whole entry): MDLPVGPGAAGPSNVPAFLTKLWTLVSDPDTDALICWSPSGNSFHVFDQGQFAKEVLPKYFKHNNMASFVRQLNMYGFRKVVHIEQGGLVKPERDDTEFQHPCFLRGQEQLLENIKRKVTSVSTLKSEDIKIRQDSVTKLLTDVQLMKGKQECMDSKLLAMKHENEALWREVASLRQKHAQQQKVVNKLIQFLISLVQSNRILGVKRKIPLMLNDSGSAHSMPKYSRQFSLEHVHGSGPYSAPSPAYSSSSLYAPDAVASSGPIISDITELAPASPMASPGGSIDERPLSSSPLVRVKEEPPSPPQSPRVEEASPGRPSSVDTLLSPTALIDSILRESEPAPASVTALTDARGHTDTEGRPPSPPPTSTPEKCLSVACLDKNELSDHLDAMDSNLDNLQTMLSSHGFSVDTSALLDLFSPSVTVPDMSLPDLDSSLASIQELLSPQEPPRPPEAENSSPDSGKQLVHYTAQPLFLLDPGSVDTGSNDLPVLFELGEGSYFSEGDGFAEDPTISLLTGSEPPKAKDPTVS
Method in brief: (§2)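 NCI-H460 cells treated 12 h at 10 or 30 μM; HSF1, HSP27 and HSP70 detected by Western blot.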

[4] = biological target: T1, Heat shock factor protein 1 (Mus musculus); experiment: Activation of HSF1 in MEF assessed as protection against paclitaxel-induced PARP cleavage at 3 uM pretreated for 1 hr followed by paclitaxel addition measured after 24 hrs by immunoblotting analysis; format: cell-based; method in brief: as §1
[5] = test system: L132; experiment: Cytoprotective activity against IR-induced PARP cleavage in human L-132 cells at 3 uM pretreated for 1 hr followed by 10 Gy irradiation measured after 48 hrs by immunoblotting analysis; format: functional, cell-based
Method in brief: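 Human embryonic lung L132 cells in RPMI with 10% FBS. 1 h pretreatment at 3 μM, then 0.5 μM paclitaxel or 20 μM cisplatin for 24 h, or 10 Gy 137Cs γ-rays (3.81 Gy/min) for 48 h. Cleaved PARP and caspase-3 immunoblotted (ECL); bands normalized to loading control, fold-change vs negative control, ≥3 independent experiments.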

[6] = biological target: T2, Heat shock factor protein 1 (Homo sapiens); experiment: Activation of HSF1 in human L132 cells assessed as increase in HSP25 mRNA expression at 3 uM after 12 hrs by RT-PCR analysis; format: cell-based
Method in brief: (§3)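 L132 human lung fibroblasts treated 12 h at 3 μM; hsp27 and hsp70 mRNA measured by RT-PCR under the same conditions as immunoblotting. Celastrol 1 μM positive control.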

[7] = test system: Mus musculus; experiment: Protection against IR-induced reduction of spleen weight in ICR mouse at 10 mg/kg, ip administered once before and three times after irradiation measured after 9 days; format: functional, organism-based
Method in brief: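 Female ICR mice (5–6 weeks) given 4.5 Gy whole-body IR, dosed ip at 10 mg/kg once before and three times after IR; 5 per group, sacrificed day 9. BM cellularity from H&E (hematopoietic cells per 200×200 μm area); peripheral WBC, lymphocytes, neutrophils; Ki67 IHC counted in five fields per femur; relative spleen weight vs control. Means ± SD, Student's t test.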

[8] = biological target: T2, Heat shock factor protein 1 (Homo sapiens); experiment: Activation of HSF1 in human L132 cells assessed as increase in HSP25 protein levels at 3 uM after 12 hrs by immunoblotting analysis; format: cell-based
Method in brief: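 L132 cells treated at 3 μM for 12 h, or at various doses for 12 h, or at 3 μM over a time course. Lysates resolved by SDS-PAGE, blotted to nitrocellulose, milk-blocked, primary antibodies 18 h at 4 °C, ECL detection. HSP27, HSP70 and Ser326-phospho-HSF1 bands normalized to loading control; ≥3 independent experiments; celastrol 1 μM positive control.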

[9] = biological target: T2, Heat shock factor protein 1 (Homo sapiens); experiment: Activation of HSF1 in human NCI-H460 cells assessed as upregulation of HSP70 protein levels at 10 to 30 uM after 12 hrs by Western blot analysis; format: cell-based; method in brief: as §2
[10] = test system: Mus musculus; experiment: Protection against IR-induced lethargy in ICR mouse at 5 to 10 mg/kg, ip administered once before and three times after 7 Gy irradiation measured daily for 30 days; format: functional, organism-based
Method in brief: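 Female ICR mice (5–6 weeks, 25–30 g) given 7 Gy whole-body IR; dosed ip at 5 or 10 mg/kg once before and three times after IR, DMSO stock diluted in modified PBS. Survival days and radiation sickness signs checked twice daily; 10 mice per group.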

[11] = biological target: T2, Heat shock factor protein 1 (Homo sapiens); experiment: Activation of HSF1 in human NCI-H460 cells expressing pGL4-hsp70 construct assessed as upregulation of hsp70 promoter activity at 10 to 30 uM after 12 hrs by luciferase reporter gene assay; format: cell-based
Method in brief: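 NCI-H460 cells stably carrying hsp25 or hsp70 promoter–luciferase reporters, seeded, treated after 24 h at 10 or 30 μM and harvested 12 h later. Lysate luciferase normalized to β-galactosidase; mean of three independent experiments, fold-change vs negative control.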

[12] = biological target: T2, Heat shock factor protein 1 (Homo sapiens); experiment: Activation of HSF1 in human L132 cells assessed as increase in HSP70 mRNA expression at 3 uM after 12 hrs by RT-PCR analysis; format: cell-based; method in brief: as §3

Activity [1]	Activity [3]	Activity [4]	Activity [6]	Activity [8]	Activity [9]	Activity [11]	Activity [12]	SMILES	Activity [2]	Activity [5]	Activity [7]	Activity [10]
Active	Active	Active	Active	Active	Active	Active	Active	COc1cc(/C=C/CO)ccc1O [CONIFERYL ALCOHOL]	Non-Toxic	Active	Active	Active
Active	Active	Active	Active	Active	Active	Active	Active	COc1cc(/C=C/C=O)ccc1O [CONIFERYL ALDEHYDE]	Non-Toxic	Active	Active	Active
